These results are taken from ChEMBL document CHEMBL3580660, “Synthesis and Biological Evaluation of Novel Olean-28,13β-lactams as Potential Antiprostate Cancer Agents” (J Med Chem, 2015).

For data set [1], the system named is DU-145. The data set is described as follows: Induction of apoptosis in human DU145 cells assessed as increase in Bax to Bcl2 ratio at 0.08 to 0.32 uM after 24 hrs by Western blot analysis. Type of data set: functional, cell-based. A digest of the protocol:
(§1)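 DU-145 cells (5 × 10^5/well) in 10% FCS Ham's F-12K overnight, treated in duplicate with compound or vehicle 24 h; lysed (Tris pH 8, EGTA, NaCl, NP-40, Triton X-100), protein by BCA. Blots blocked in 5% milk, probed for AKT, p-AKT Ser473, mTOR, p-mTOR Ser2448, Bax, Bcl-2, β-actin; ECL detection, densitometry relative to control; three separate experiments.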
Background: In western blotting, separated proteins are transferred to a membrane and probed.

Data set [2] deals with Mus musculus. Description: Acute toxicity in ICR mouse assessed as mortality at 327.8 mg/kg, oral gavage after 3 days. Type of data set: organism-based. The note with it: in vivo, 72 h. In outline:
(§2)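 ICR mice of both sexes, 7 weeks old, held under SPF conditions. Each got one gavage dose (800, 640, 512, 409.6 or 327.8 mg/kg) or vehicle, n = 8 per group. Deaths were recorded at 1 h, 4 h, 3 d and 4–14 d. Behaviour, water and food intake, body weight and activity were followed to day 14. LD50 given with 95% confidence limits.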

The nature of data set [3]: Acute toxicity in ICR mouse assessed as survival at 327.8 mg/kg, oral gavage on day 14. It is filed as organism-based. The note with it: in vivo. A digest of the protocol: as §2
Data set [4] has as its system Mus musculus. Description: Acute toxicity in ICR mouse assessed as mortality at 640 mg/kg, oral gavage after 4 to 14 days. It is filed as organism-based. To be noted: in vivo. A digest of the protocol:
as §2

Data set [5] can be described thus: Acute toxicity in ICR mouse assessed as survival at 512 mg/kg, oral gavage on day 14. Type of data set: organism-based. The note with it: in vivo. In outline: as §2
Data set [6] deals with Mus musculus. Description: Acute toxicity in ICR mouse assessed as mortality at 640 mg/kg, oral gavage after 1 hr. It is filed as organism-based. To be noted: in vivo. A digest of the protocol:
as §2

Data set [7] deals with DU-145. The data set is described as follows: Effect on Akt protein expression in human DU145 cells at 0.08 to 0.32 uM after 24 hrs by Western blot analysis. Type of data set: functional, cell-based. In outline:
as §1

Data set [8] has as its system DU-145. Description: Induction of cell cycle arrest in human DU145 cells assessed as cells accumulation at G0/G1 phase at 0.08 uM after 24 hrs by propidium iodide staining-based flow cytometry (reference value: 54%). It is filed as functional. For orientation: A flow cytometer gives signals particle by particle.
Data set [9] can be described thus: Antiproliferative activity against human BxPC3 cells after 72 hrs by CCK8 assay. Type of data set: functional, cell-based. The note with it: BXPC-3, 72 h. In outline:
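CCK-8 assay: DU-145, H460, Bxpc-3, BEL-7404 and nontumor WPMY-1 cells seeded at 5 × 10^3 cells/well in 10% FCS DMEM overnight, then exposed in triplicate to 0.041−10 μM for 72 h. CCK-8 added for final 30 min, absorbance 450 nm; inhibition relative to medium-only controls after background subtraction; IC50 as concentration giving 50% inhibition.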

Data set [10] deals with DU-145. Description: Induction of cell cycle arrest in human DU145 cells assessed as cells accumulation at G0/G1 phase at 0.16 uM after 24 hrs by propidium iodide staining-based flow cytometry (reference value: 54%). Type of data set: functional.
Data set [11] relates to Mus musculus. The data set is described as follows: Acute toxicity in ICR mouse assessed as mortality at 409.6 mg/kg, oral gavage after 1 hr. Type of data set: organism-based. The note with it: in vivo. In outline:
as §2

The subject of data set [12] is Mus musculus. The data set is described as follows: Acute toxicity in ICR mouse assessed as mortality at 512 mg/kg, oral gavage after 4 to 14 days. The note with it: in vivo. Type of data set: organism-based. In outline:
as §2

The test system of data set [13] is DU-145. The data set is described as follows: Induction of apoptosis in human DU145 cells assessed as reduction in Bcl2 expression at 0.08 to 0.32 uM after 24 hrs by Western blot analysis. It is filed as functional, cell-based. A digest of the protocol:
as §1

Data set [14] has as its system Mus musculus. The data set is described as follows: Acute toxicity in ICR mouse assessed as mortality at 327.8 mg/kg, oral gavage after 4 hrs. It is filed as organism-based. The note with it: in vivo. A digest of the protocol:
as §2

The target in the next data set is T1, Cytochrome P450 1A2 (Homo sapiens, UniProt P05177).
T1 sequence (P05177 whole entry): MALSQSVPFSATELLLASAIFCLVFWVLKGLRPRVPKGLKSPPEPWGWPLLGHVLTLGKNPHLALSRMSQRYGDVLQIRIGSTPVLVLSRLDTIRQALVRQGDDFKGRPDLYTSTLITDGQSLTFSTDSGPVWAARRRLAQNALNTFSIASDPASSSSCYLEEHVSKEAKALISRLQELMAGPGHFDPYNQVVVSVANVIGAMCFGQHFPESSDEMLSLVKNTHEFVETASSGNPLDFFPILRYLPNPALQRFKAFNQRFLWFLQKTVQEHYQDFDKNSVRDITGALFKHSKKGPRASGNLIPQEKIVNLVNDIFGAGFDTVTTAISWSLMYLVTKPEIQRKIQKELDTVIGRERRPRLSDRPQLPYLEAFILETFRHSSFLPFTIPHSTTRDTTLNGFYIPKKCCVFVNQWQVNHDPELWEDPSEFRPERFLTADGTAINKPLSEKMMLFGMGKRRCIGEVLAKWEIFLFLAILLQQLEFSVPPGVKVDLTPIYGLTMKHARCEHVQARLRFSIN
The data set is described as follows: Inhibition of CYP1A2 in human liver microsomes after 1 hr by LC-MS/MS analysis. A general note: Liver microsomes are vesicles of endoplasmic reticulum, rich in cytochrome P450 enzymes.

The target in another data set is Cytochrome P450 3A4 (Homo sapiens, UniProt P08684). The data set is described as follows: Inhibition of CYP3A4 in human liver microsomes using midazolam as substrate after 1 hr by LC-MS/MS analysis.
Data set [15] has as its system DU-145. Description: Induction of cell cycle arrest in human DU145 cells assessed as cells accumulation at S phase at 0.08 uM after 24 hrs by propidium iodide staining-based flow cytometry (reference value: 24%). It is filed as functional.
In data set [16] the test system is Mus musculus. The data set is described as follows: Acute toxicity in ICR mouse assessed as mortality at 800 mg/kg, oral gavage after 4 to 14 days. The note with it: in vivo. Type of data set: organism-based. A digest of the protocol:
as §2

The target in data set [17] is Serine/threonine-protein kinase mTOR (Homo sapiens) (UniProt P42345). Description: Reduction in phosphorylated mTOR protein expression in human DU145 cells at 0.08 to 0.32 uM after 24 hrs by Western blot analysis. Type of data set: functional, cell-based. To be noted: DU-145. A digest of the protocol: as §1
Data set [18] has as its system Mus musculus. Description: Acute toxicity in ICR mouse assessed as total mortality at […] mg/kg, oral gavage up to 14 days. It is filed as organism-based. To be noted: in vivo, 336 h. In outline:
as §2

Data set [19] in a line: Acute toxicity in ICR mouse assessed as survival at 800 mg/kg, oral gavage on day 14. It is filed as organism-based. The note with it: in vivo. In outline:
as §2

The test system of data set [20] is Mus musculus. Description: Acute toxicity in ICR mouse assessed as mortality at 327.8 mg/kg, oral gavage after 4 to 14 days. It is filed as organism-based. To be noted: in vivo. A digest of the protocol:
as §2

The nature of data set [21]: Acute toxicity oral gavage treated in ICR mouse assessed as mortality measured up to 14 days. Type of data set: organism-based. The note with it: in vivo. A digest of the protocol: as §2
In data set [22] the test system is DU-145. The data set is described as follows: Antiproliferative activity against human DU145 cells at 2 uM after 72 hrs by CCK8 assay. To be noted: DU-145, 72 h. Type of data set: functional. A digest of the protocol: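 DU-145 screening at single concentration 2 μM for 72 h, proliferation by CCK-8 (cells 5 × 10^3/well in 10% FCS DMEM). Percent inhibition vs untreated, background-corrected; mean ± SD from three independent experiments.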

Activity calls are given as the source filed them. The rule behind the calls is not given here.

Cytochrome P450 3A4, sequence (P08684 whole entry): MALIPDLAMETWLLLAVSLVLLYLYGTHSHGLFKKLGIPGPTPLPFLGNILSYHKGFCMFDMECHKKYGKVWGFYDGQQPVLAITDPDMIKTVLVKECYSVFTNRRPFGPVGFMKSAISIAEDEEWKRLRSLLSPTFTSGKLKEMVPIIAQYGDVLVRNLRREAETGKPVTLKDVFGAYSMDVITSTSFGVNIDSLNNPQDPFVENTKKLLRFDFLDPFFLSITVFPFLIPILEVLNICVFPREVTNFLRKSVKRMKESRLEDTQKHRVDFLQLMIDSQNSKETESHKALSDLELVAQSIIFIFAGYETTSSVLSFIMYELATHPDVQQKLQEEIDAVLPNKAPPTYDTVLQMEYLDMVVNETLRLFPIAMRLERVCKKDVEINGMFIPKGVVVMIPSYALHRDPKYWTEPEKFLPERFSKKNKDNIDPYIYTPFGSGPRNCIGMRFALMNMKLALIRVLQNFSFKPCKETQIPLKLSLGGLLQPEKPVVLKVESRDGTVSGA

One may read the IC50 as the midpoint of a concentration-inhibition curve. Low values mean greater potency in that assay, high ones weaker potency in that assay. Broadly, the inhibition is how much of the control response was suppressed. The term LD50 denotes the dose at which mortality reaches 50%. Regarding `CC1(C)CC[C@]23CC[C@@]4(C)[C@]5(C)CC[C@H]6C(C)(C)C(=O)C(C#N)=C[C@]6(C)C5=CC(=O)[C@@]4([C@@H]2C1)N(C1CCCCC1)C3=O`, the result in the data set on DU-145 [1] was Active. For the same compound, the Activity entry is on record as “Non-toxic” in the data set with Mus musculus [2]; “Non-toxic” with Mus musculus [4]; “Non-toxic” in the data set on Mus musculus [6]; 56% in the data set with DU-145 [8]; 68% in the data set with DU-145 [10]; “Non-toxic” in the data set on Mus musculus [11]. In addition, the Activity result is reported as “Non-toxic” with Mus musculus [12]; “Non-toxic” in the data set with Mus musculus [14]; 25% in the data set on DU-145 [15]; “Non-toxic” in the data set with Mus musculus [16]; “Toxic” in the data set on Mus musculus [18]; “Non-toxic” in the data set with Mus musculus [20]. Besides, the survival at 14 day in [3] worked out at 100%; in data set [5], 63%; in [19], 0%. Moreover, the outcome with DU-145 [7] was inactive. For the same compound, the IC50 in [9] is 330 nM; at Cytochrome P450 1A2, above 100000 nM; at Cytochrome P450 3A4, 932 nM. For the same compound, the inhibition result (in the data set on DU-145 [13]; in [17]) was “Active” each time. The LD50 at 336 h in [21] came out at 541 mg/kg. The same compound had an inhibition at 2 µM with DU-145 [22] of 75%.
